The subject of data set [1] is Staphylococcus aureus. The experiment in a line: Antibacterial activity against multidrug-resistant Staphylococcus aureus isolate 2490 by broth microdilution assay. Format: functional. The essentials:
(§1)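 Broth microdilution MIC per CLSI guidelines against clinical MRSA isolates, for β-lactams and test compound alone and in combination. Compounds were dissolved in DMSO. Growth was read by eye, in duplicate. FIC index = FIC(compound) + FIC(drug); synergy defined as FIC index ≤0.5.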
(In general: Dilution methods test growth across graded concentrations, often in twofold steps.)

Data set [2] relates to Staphylococcus aureus. The experiment in a line: Antibacterial activity against multidrug-resistant Staphylococcus aureus isolate 358 by broth microdilution assay. Format: functional. An outline of the steps:
as §1

The test system of data set [3] is Staphylococcus aureus. The data set is described as follows: Antibacterial activity against multidrug-resistant Staphylococcus aureus isolate 2973 by broth microdilution assay. Type of data set: functional. The essentials:
as §1

For data set [4], the system named is Staphylococcus aureus. The data set is described as follows: Synergistic antibacterial activity against multidrug-resistant Staphylococcus aureus isolate 2490 in presence of amoxicillin by broth microdilution assay. Format: functional. An outline of the steps: (§2)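 Clinical MRSA isolate panel; compound and β-lactam tested alone and in combination by CLSI broth microdilution, compounds dissolved in DMSO, growth inhibition scored by eye, run in duplicate. FIC index = FIC(compound) + FIC(drug), each the MIC in combination divided by the MIC alone; an index ≤ 0.5 was called synergy.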

The subject of data set [5] is Staphylococcus aureus. The data set is described as follows: Synergistic antibacterial activity against multidrug-resistant Staphylococcus aureus isolate 1344 in presence of amoxicillin by broth microdilution assay. Format: functional. An outline of the steps:
as §2

Data set [6] deals with Staphylococcus aureus. The experiment in a line: Synergistic antibacterial activity against multidrug-resistant Staphylococcus aureus isolate 757 in presence of amoxicillin by broth microdilution assay. Type of data set: functional.
For data set [7], the system named is Staphylococcus aureus. The experiment in a line: Synergistic antibacterial activity against multidrug-resistant Staphylococcus aureus isolate 3267 in presence of methicillin by broth microdilution assay. Format: functional. The essentials:
(§3)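 CLSI broth microdilution on clinical MRSA isolates. MICs were measured for the β-lactam alone, the test agent alone and the two combined. Compounds were dissolved in DMSO, and growth inhibition was scored by eye. FIC index is the sum, over both agents, of MIC in combination divided by MIC alone. An FIC index ≤0.5 was taken as synergy.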

In data set [8] the test system is Staphylococcus aureus. The data set is described as follows: Synergistic antibacterial activity against multidrug-resistant Staphylococcus aureus isolate 2919 in presence of methicillin by broth microdilution assay. Format: functional. The essentials:
as §3

Data set [9] relates to Staphylococcus aureus. The data set is described as follows: Synergistic antibacterial activity against multidrug-resistant Staphylococcus aureus isolate 2728 in presence of methicillin by broth microdilution assay. Type of data set: functional. An outline of the steps: as §3
Data set [10] concerns Staphylococcus aureus. The experiment in a line: Synergistic antibacterial activity against multidrug-resistant Staphylococcus aureus isolate 85 in presence of cefuroxime by broth microdilution assay. Type of data set: functional.
The subject of data set [11] is Staphylococcus aureus. The experiment in a line: Synergistic antibacterial activity against multidrug-resistant Staphylococcus aureus isolate 1344 in presence of meropenem by broth microdilution assay. Format: functional. An outline of the steps:
as §2

Data set [12] concerns Staphylococcus aureus. The data set is described as follows: Synergistic antibacterial activity against multidrug-resistant Staphylococcus aureus isolate 2895 assessed as fractional Inhibitory concentration index in presence of amoxicillin by broth microdilution assay. Format: functional.
The test system of data set [13] is Staphylococcus aureus. The experiment in a line: Synergistic antibacterial activity against multidrug-resistant Staphylococcus aureus isolate 1402 assessed as fractional Inhibitory concentration index in presence of amoxicillin by broth microdilution assay. Type of data set: functional. The essentials: (§4)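 CLSI broth microdilution run on clinical MRSA isolates with each β-lactam alone, the test agent alone, and the two combined; agents dissolved in DMSO. Growth inhibition was read by eye. FIC index = FIC(compound) + FIC(β-lactam), where each FIC is the MIC in combination divided by the MIC alone. An index ≤0.5 was taken as synergy.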

For data set [14], the system named is Staphylococcus aureus. The data set is described as follows: Synergistic antibacterial activity against multidrug-resistant Staphylococcus aureus isolate 2895 assessed as fractional Inhibitory concentration index in presence of methicillin by broth microdilution assay. Format: functional.
The test system of data set [15] is Staphylococcus aureus. The data set is described as follows: Synergistic antibacterial activity against multidrug-resistant Staphylococcus aureus isolate 757 assessed as fractional Inhibitory concentration index in presence of methicillin by broth microdilution assay. Format: functional.
The subject of data set [16] is Staphylococcus aureus. The experiment in a line: Synergistic antibacterial activity against multidrug-resistant Staphylococcus aureus isolate 3332 assessed as fractional Inhibitory concentration index in presence of cloxacillin by broth microdilution assay. Format: functional.
Data set [17] concerns Staphylococcus aureus. The experiment in a line: Synergistic antibacterial activity against multidrug-resistant Staphylococcus aureus isolate 3411 assessed as fractional Inhibitory concentration index in presence of cloxacillin by broth microdilution assay. Format: functional.
For data set [18], the system named is Staphylococcus aureus. The experiment in a line: Synergistic antibacterial activity against multidrug-resistant Staphylococcus aureus isolate 2973 assessed as fractional Inhibitory concentration index in presence of cloxacillin by broth microdilution assay. Type of data set: functional.
Data set [19] concerns Staphylococcus aureus. The experiment in a line: Synergistic antibacterial activity against multidrug-resistant Staphylococcus aureus isolate 1749 assessed as fractional Inhibitory concentration index in presence of meropenem by broth microdilution assay. Format: functional. The essentials:
as §4

Data set [20] relates to Staphylococcus aureus. The data set is described as follows: Synergistic antibacterial activity against multidrug-resistant Staphylococcus aureus isolate 1717 assessed as fractional Inhibitory concentration index in presence of meropenem by broth microdilution assay. Format: functional. The essentials: as §4
Data set [21] can be described thus: AUC (0 to infinity) in Sprague-Dawley rat at 1 mg/kg, iv by UPLC-MS/MS analysis. Format: ADME, organism-based. Further details: dose 1 mg/kg, time infinity, route intravenous. The following applies: in vivo.

Values after ≈ are worked out from the molar mass of the structure shown.

Regarding `CCCCCCCCCNc1ccc(F)c(C(N)=O)c1F`, the MIC (commonly the lowest concentration found to suppress growth) came to 16 µg/mL (≈ 53.6 µM) in data set [1]; 16 µg/mL (≈ 53.6 µM) in [2]; 128 µg/mL (≈ 429 µM) in data set [3]; 8 µg/mL in data set [4]; 16 µg/mL in data set [5]; 2 µg/mL in data set [6]. Also, the MIC in data set [7] worked out at 4 µg/mL; in data set [8], 4 µg/mL; in data set [9], 4 µg/mL; in data set [10], 2 µg/mL; in [11], 16 µg/mL. Moreover, the “fractional inhibitory concentration index (FICI)” value in data set [12] is given as 1.1; in data set [13], 1; in data set [14], 0.3; in [15] it was 0.1; in data set [16], 0.4; in [17], 0.5. Besides, the figures for the “fractional inhibitory concentration index (FICI)” value in [18], in data set [19] and in [20] were 0.1, 10 and 3, respectively. In data set [21], the AUC(0-inf) (in general, the area under the concentration-time curve extrapolated to infinity) was found to be 1600 ng·h/mL.

(Values after ChEMBL document CHEMBL4330069, “Boosting the efficacy of anti-MRSA β-lactam antibiotics via an easily accessible, non-cytotoxic and orally bioavailable FtsZ inhibitor” (Eur J Med Chem, 2019).)
